Among the data in ChEMBL document CHEMBL2311328, “Molecular docking and synthesis of novel quinazoline analogues as inhibitors of transcription factors NF-κB activation and their anti-cancer activities” (2013) are inhibition, Activity and GI50 values, retold here.

The subject of test [1] is HepG2. Description: Inhibition of TNFalpha-induced NFkappaB (unknown origin)-dependent transcriptional activity expressed in human HepG2 cells at 1 uM incubated for 1 hr prior to TNFalpha induction measured after 6 hrs by dual-luciferase reporter gene assay. Format: cell-based. Summed up:
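HepG2 cells in DMEM with 10% FBS were lipofectamine-transfected with 10 ng/well pGL4.32 NF-κB-Luc plus Renilla control. Compound in DMSO was given in fresh medium for 1 h at 37 °C, then TNFα (final 20 ng/ml) for 6 h. Cells were lysed in passive lysis buffer. Firefly light units were normalized to Renilla; one-way ANOVA.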

The subject of test [2] is HepG2. The experiment in a line: Cytotoxicity against human HepG2 cells assessed as cellular growth at 50 uM incubated for 1 hr prior to TNF alpha stimulation measured after 48 hrs by SRB assay. Format: functional. Summed up:
(§1)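 HepG2 cells in DMEM with 10% FBS and penicillin/streptomycin were allowed to adhere 24 h, and a T0 plate was fixed. Compound was given for 1 h at 37 °C, with or without 20 ng/ml TNFα, then 48 h more. Cells were stained with 0.4% SRB for 30 min at RT, washed in 1% acetic acid, and solubilized in 10 mM Tris. OD read at 515 nm; one-way ANOVA.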
For orientation: The SRB assay estimates cell density from bound dye.

In test [3] the test system is HepG2. Description: Cytotoxicity against human HepG2 cells assessed as cellular growth at 50 uM after 48 hrs by SRB assay in absence of TNFalpha. Format: functional. Summed up:
as §1

The next test deals with LOX IMVI. The experiment in a line: Cytotoxicity against human LOXIMVI cells after 48 hrs by SRB assay. It counts as functional. Summed up:
(§2)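 Screened by the NCI Developmental Therapeutics Program in dose-response format. GI50 was determined by the sulforhodamine B protocol.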

A further test relates to SF-539. Description: Cytotoxicity against human SF539 cells after 48 hrs by SRB assay. Format: functional. Particulars: SF-539, 48 h. The method, boiled down:
as §2

A further test has as its system SF-268. The experiment in a line: Cytotoxicity against human SF268 cells after 48 hrs by SRB assay. It counts as functional. Particulars: SF-268, 48 h. The method, boiled down:
as §2

The next test concerns 786-0. The experiment in a line: Cytotoxicity against human 786-0 cells after 48 hrs by SRB assay. It counts as functional. Particulars: 786-0, 48 h. Summed up: as §2
The test system of another test is IGROV-1. The experiment in a line: Cytotoxicity against human IGROV1 cells after 48 hrs by SRB assay. It counts as functional. Particulars: IGROV-1, 48 h. The method, boiled down:
as §2

The next test has as its system UACC-62. Description: Cytotoxicity against human UACC62 cells after 48 hrs by SRB assay. Format: functional. Particulars: UACC-62, 48 h. The method, boiled down:
as §2

The subject of the next test is T47D. Description: Cytotoxicity against human T47D cells after 48 hrs by SRB assay. Format: functional. Summed up:
as §2

In the next test the test system is COLO 205. Description: Cytotoxicity against human COLO205 cells after 48 hrs by SRB assay. It counts as functional. Particulars: COLO 205, 48 h. The method, boiled down:
as §2

The test system of a further test is KM12. Description: Cytotoxicity against human KM12 cells after 48 hrs by SRB assay. Format: functional. The settings on record: KM12, 48 h. Summed up: as §2
Another test relates to U-251. Description: Cytotoxicity against human U251 cells after 48 hrs by SRB assay. Format: functional. The settings on record: U-251, 48 h. The method, boiled down:
as §2

Test [4] in a line: Cytotoxicity against human SKOC3 cells after 48 hrs by SRB assay. It counts as functional. The settings on record: SKOC3, 48 h. Summed up:
as §2

The subject of the next test is SNB-19. Description: Cytotoxicity against human SNB19 cells after 48 hrs by SRB assay. It counts as functional. The settings on record: SNB-19, 48 h. The method, boiled down:
as §2

Another test concerns UACC-257. The experiment in a line: Cytotoxicity against human UACC257 cells after 48 hrs by SRB assay. Format: functional. The settings on record: UACC-257, 48 h. The method, boiled down:
as §2

Test [5] in a line: Cytotoxicity against human NCI-ADR-RES cells after 48 hrs by SRB assay. It counts as functional. The method, boiled down:
as §2

The next test deals with M14. The experiment in a line: Cytotoxicity against human M14 cells after 48 hrs by SRB assay. It counts as functional. Particulars: M14, 48 h. Summed up: as §2
Another test concerns Hs-578T. Description: Cytotoxicity against human Hs578T cells after 48 hrs by SRB assay. Format: functional. The method, boiled down:
as §2

The next test has as its system TK-10. The experiment in a line: Cytotoxicity against human TK10 cells after 48 hrs by SRB assay. It counts as functional. Particulars: TK-10, 48 h. Summed up: as §2
A further test concerns OVCAR-4. Description: Cytotoxicity against human OVCAR4 cells after 48 hrs by SRB assay. It counts as functional. The settings on record: OVCAR-4, 48 h. The method, boiled down: as §2
The test system of a further test is CAKI-1. The experiment in a line: Cytotoxicity against human Caki1 cells after 48 hrs by SRB assay. Particulars: CAKI-1, 48 h. Format: functional. Summed up: as §2
The test system of another test is HCT-15. Description: Cytotoxicity against human HCT15 cells after 48 hrs by SRB assay. It counts as functional. The settings on record: HCT-15, 48 h. Summed up: as §2
For a further test, the system named is SK-MEL-28. The experiment in a line: Cytotoxicity against human SK-MEL-28 cells after 48 hrs by SRB assay. Format: functional. The settings on record: SK-MEL-28, 48 h. Summed up:
as §2

Another test has as its system A498. The experiment in a line: Cytotoxicity against human A498 cells after 48 hrs by SRB assay. It counts as functional. The settings on record: A498, 48 h. The method, boiled down:
as §2

Another test concerns SN12C. The experiment in a line: Cytotoxicity against human SN12C cells after 48 hrs by SRB assay. It counts as functional. Summed up: as §2
The test system of a further test is HCC 2998. Description: Cytotoxicity against human HCC2998 cells after 48 hrs by SRB assay. It counts as functional. The settings on record: HCC 2998, 48 h. Summed up: as §2
The subject of another test is OVCAR-3. Description: Cytotoxicity against human OVCAR3 cells after 48 hrs by SRB assay. Particulars: OVCAR-3, 48 h. It counts as functional. Summed up:
as §2

A further test concerns Malme-3M. Description: Cytotoxicity against human MALME-3M cells after 48 hrs by SRB assay. Format: functional. The method, boiled down: as §2
Another test concerns MCF7. Description: Cytotoxicity against human MCF7 cells after 48 hrs by SRB assay. It counts as functional. Particulars: MCF7, 48 h. The method, boiled down: as §2
In another test the test system is SNB-75. The experiment in a line: Cytotoxicity against human SNB75 cells after 48 hrs by SRB assay. It counts as functional. The settings on record: SNB-75, 48 h. Summed up: as §2
The subject of a further test is SF-295. The experiment in a line: Cytotoxicity against human SF295 cells after 48 hrs by SRB assay. It counts as functional. The settings on record: SF-295, 48 h. Summed up:
as §2

The next test has as its system OVCAR-8. The experiment in a line: Cytotoxicity against human OVCAR8 cells after 48 hrs by SRB assay. It counts as functional. The settings on record: OVCAR-8, 48 h. The method, boiled down: as §2
For another test, the system named is DU-145. Description: Cytotoxicity against human DU145 cells after 48 hrs by SRB assay. Format: functional. The settings on record: DU-145, 48 h. The method, boiled down:
as §2

Another test has as its system SK-MEL-2. Description: Cytotoxicity against human SK-MEL-2 cells after 48 hrs by SRB assay. It counts as functional. Particulars: SK-MEL-2, 48 h. The method, boiled down: as §2
A further test relates to MDA-MB-231. Description: Cytotoxicity against human MDA-MB-231 cells after 48 hrs by SRB assay. Format: functional. Particulars: MDA-MB-231, 48 h. The method, boiled down:
as §2

The test system of a further test is HCT-116. The experiment in a line: Cytotoxicity against human HCT116 cells after 48 hrs by SRB assay. Format: functional. The settings on record: HCT-116, 48 h. The method, boiled down: as §2
The test system of the next test is SW-620. Description: Cytotoxicity against human SW620 cells after 48 hrs by SRB assay. The settings on record: SW-620, 48 h. It counts as functional. The method, boiled down:
as §2

Another test relates to MDA-MB-435. The experiment in a line: Cytotoxicity against human MDA-MB-435 cells after 48 hrs by SRB assay. It counts as functional. Particulars: MDA-MB-435, 48 h. The method, boiled down:
as §2

The next test has as its system UO-31. The experiment in a line: Cytotoxicity against human UO31 cells after 48 hrs by SRB assay. Format: functional. The settings on record: UO-31, 48 h. The method, boiled down:
as §2

A further test deals with PC-3. The experiment in a line: Cytotoxicity against human PC3 cells after 48 hrs by SRB assay. Format: functional. Particulars: PC-3, 48 h. The method, boiled down:
as §2

In the next test the test system is BT-549. The experiment in a line: Cytotoxicity against human BT549 cells after 48 hrs by SRB assay. Format: functional. The settings on record: BT-549, 48 h. Summed up:
as §2

The subject of the next test is RXF 393. Description: Cytotoxicity against human RXF393 cells after 48 hrs by SRB assay. Particulars: RXF 393, 48 h. It counts as functional. Summed up:
as §2

Calls of active or inactive are those of the source. The calls are words filed in the database; no cut-off is given here.

In the case of `Oc1ccc(CN2CCN(c3nc(-c4ccccc4)nc4ccccc34)CC2)cc1`, in the test with HepG2 [1], the inhibition entry was “Active”. Besides, the Activity with HepG2 [2] is listed as -49.1%; in the test on HepG2 [3] it was -37.6%.
As to `c1ccc2c(NCCc3c[nH]c4ccccc34)ncnc2c1`, the GI50 (commonly the concentration giving 50% growth inhibition) in the test on LOX IMVI came to 15.5 µM; in the test with SF-539, 39.8 µM; in the test with SF-268, 34.7 µM; in the test on 786-0, 33.9 µM; in the test on IGROV-1, 14.1 µM; with UACC-62 it was 14.1 µM. Moreover, the GI50 in the test with T47D is 12 µM; with COLO 205, 28.2 µM; in the test on KM12 it was 19.1 µM; with U-251, 30.9 µM; in test [4] it was 58.9 µM; in the test with SNB-19 it was 50.1 µM. For the same molecule, the GI50 in the test with UACC-257 is 9.8 µM; in [5], 5.6 µM; in the test on M14, 24.6 µM; in the test on Hs-578T, 60.3 µM; with TK-10 it was 20.4 µM; in the test on OVCAR-4, 1.5 µM. Besides, the GI50 with CAKI-1 was 2.2 µM; with HCT-15, 24 µM; with SK-MEL-28, 25.1 µM; with A498 it was 2.8 µM; with SN12C, 30.2 µM; in the test with HCC 2998, 26.3 µM. Moreover, the GI50 with OVCAR-3 worked out at 19.1 µM; in the test on Malme-3M, 29.5 µM; in the test with MCF7 it was 11.2 µM; with SNB-75, 22.9 µM; in the test on SF-295, 3.5 µM; in the test with OVCAR-8, 5.5 µM. In addition, the GI50 stood at 27.5 µM with DU-145; 30.9 µM in the test on SK-MEL-2; 21.9 µM in the test on MDA-MB-231; 6.3 µM with HCT-116; 41.7 µM in the test with SW-620; 10.2 µM with MDA-MB-435. For the same molecule, the GI50 in the test on UO-31 was 14.5 µM; with PC-3, 19.5 µM; in the test with BT-549, 12.3 µM; in the test with RXF 393, 30.9 µM. Moreover, the inhibition entry with HepG2 [1] was “Active”. Further, the Activity is given as -30% in the test on HepG2 [2] and -22.3% in the test with HepG2 [3].
On to `Oc1ccc(Br)cc1CN1CCN(c2nc(-c3ccccc3)nc3ccccc23)CC1`, for which the inhibition result in the test with HepG2 [1] is “Active”. The Activity was determined as 13% with HepG2 [2] and 15.5% with HepG2 [3].
On to `Oc1ccccc1CN1CCN(c2nc(-c3ccccc3)nc3ccccc23)CC1`, for which the inhibition entry in the test on HepG2 [1] is “Active”. In addition, the Activity was 13% with HepG2 [2] and 14.6% in the test with HepG2 [3].
Turning to `Oc1ccccc1CN1CCN(c2ncnc3ccccc23)CC1`, the inhibition entry in the test on HepG2 [1] was “Active”. Also, the Activity with HepG2 [2] is -26%; in the test with HepG2 [3], -21.7%.
On the same counts, the results for `c1ccc(CN2CCN(c3ncnc4ccccc34)CC2)cc1` are “Active”, -17.6% and -16.7%.
On the same counts, the results for `Oc1ccc(CN2CCN(c3ncnc4ccccc34)CC2)cc1` are “Active”, -13.3% and -5.3%.
